Reference: ChEMBL document CHEMBL4342508, “Discovery and Pharmacokinetics of Sulfamides and Guanidines as Potent Human Arginase 1 Inhibitors” (ACS Med Chem Lett, 2020)
One block for each compound: values may come before it.

Key:
Settings in all cases: in vivo
[1] = Oral bioavailability in Sprague-Dawley rat at 10 mg/kg measured up to 24 hrs by LC-MS/MS analysis; type: ADME, organism-based
[2] = Clearance in Sprague-Dawley rat at 3 mg/kg, iv measured up to 24 hrs by LC-MS/MS analysis; type: ADME, organism-based
[3] = Clearance in rat; type: ADME
[4] = Oral bioavailability in rat; type: ADME, organism-based
Procedure, shortened: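 Male Sprague–Dawley rats were dosed at 3 mg/kg i.v. and 10 mg/kg p.o., and plasma concentrations were followed over time for up to 24 h after dosing. Oral bioavailability comes from the p.o. versus i.v. plasma exposure profiles.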

[5] = Mean residence time in BALB/c mouse at 3 mg/kg, iv measured up to 24 hrs by LC-MS/MS analysis; type: ADME, organism-based
[6] = Mean residence time in Sprague-Dawley rat at 3 mg/kg, iv measured up to 24 hrs by LC-MS/MS analysis; type: ADME, organism-based
Procedure, shortened: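 Male Sprague–Dawley rats dosed with the hydrochloride salt at 3 mg/kg i.v. or 10 mg/kg p.o.; plasma concentration–time profiles followed over 24 h, with PK parameters derived from them. Oral bioavailability comes from comparing the p.o. and i.v. arms.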

bioavailability [1]: 89% | clearance [2]: 2.3 mL/min/kg
Structure (SMILES): N[C@@H](CCCCB(O)O)C(=O)O

clearance [3]: 10 mL/min/kg | bioavailability [4]: 52%
Structure (SMILES): C[C@H](N)C(=O)N1C[C@H](CCCB(O)O)[C@](N)(C(=O)O)C1

MRT [5]: 48.6 min
Structure (SMILES): NC(CCCCB(O)O)(CNS(N)(=O)=O)C(=O)O (configuration not stated)

MRT [5]: 15.6 min
Structure (SMILES): N=C(N)NCC(N)(CCCCB(O)O)C(=O)O (configuration not stated)

MRT [6]: 715 min
Structure (SMILES): N=C(N)NC[C@](N)(CCCCB(O)O)C(=O)O
